# Source: ChEMBL document CHEMBL1137524, “Synthesis and antibacterial activity of pyranmycin derivatives with N-1 and O-6 modifications” (2007)
# Experiments:
# Type in all cases: functional
# Klebsiella pneumoniae [1] = assay: Antibacterial activity against Klebsiella pneumoniae ATCC 13883 after 12 to 18 hrs
# In short: (§1)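 Broth microdilution in Trypticase Soy broth. Bacteria grown at 35 °C for 1–2 h, adjusted with broth to A625 0.08–0.1, then diluted 100 µL into 10 mL broth. 50 µL inoculum was combined with 50 µL of 2-fold serial compound dilutions and incubated at 35 °C for 12–18 h. MIC taken as the lowest concentration inhibiting growth.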
# Escherichia coli [2] = assay: Antibacterial activity against Escherichia coli ATCC 25922 after 12 to 18 hrs
# In short: (§2)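 Broth microdilution MIC. Bacteria grown in Trypticase Soy broth at 35 °C for 1–2 h, adjusted with broth to A625 0.08–0.1, then 100 µL diluted into 10 mL broth. Wells received diluted inoculum plus 2-fold serial dilutions of compound. Incubated 35 °C for 12–18 h. MIC taken as lowest concentration inhibiting growth, in µg/mL.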
# Escherichia coli [3] = assay: Antibacterial activity against aminoglycoside-susceptible Escherichia coli TG1 after 12 to 18 hrs; in short: as §2
# Pseudomonas aeruginosa = assay: Antibacterial activity against Pseudomonas aeruginosa ATCC 27853 after 12 to 18 hrs; in short: as §1
# Escherichia coli [4] = assay: Antibacterial activity against aminoglycoside-resistant Escherichia coli TG1 pTZ19U-3 after 12 to 18 hrs; in short: as §2
# Klebsiella pneumoniae [5] = assay: Antibacterial activity against Klebsiella pneumoniae ATCC 700603 after 12 to 18 hrs; in short: as §1
# Escherichia coli [6] = assay: Antibacterial activity against aminoglycoside-resistant Escherichia coli TG1 pSF815 after 12 to 18 hrs; in short: as §2
# Staphylococcus aureus = assay: Antibacterial activity against methicillin-resistant Staphylococcus aureus ATCC 33591 after 12 to 18 hrs; in short: as §2
Structure (SMILES),MIC (Klebsiella pneumoniae [1]) [µg/mL],MIC (Escherichia coli [2]) [µg/mL],MIC (Escherichia coli [3]) [µg/mL],MIC (Pseudomonas aeruginosa) [µg/mL],MIC (Escherichia coli [4]) [µg/mL],MIC (Klebsiella pneumoniae [5]) [µg/mL],MIC (Escherichia coli [6]) [µg/mL],MIC (Staphylococcus aureus) [µg/mL]
C[C@H]1O[C@@H](O[C@@H]2[C@@H](O)[C@H](NC(=O)[C@@H](O)CCN)C[C@H](N)[C@H]2O[C@H]2O[C@H](CN)[C@@H](O)[C@H](O)[C@H]2N)[C@H](O)[C@@H](O)[C@@H]1N,1,8,4,2,4,1,2,≥ 32
C[C@H]1O[C@@H](O[C@@H]2[C@@H](OCCN)[C@H](NC(=O)[C@@H](O)CCN)C[C@H](N)[C@H]2O[C@H]2O[C@H](CN)[C@@H](O)[C@H](O)[C@H]2N)[C@H](O)[C@@H](O)[C@@H]1N,4,8,8,0.5,1,2,2,≥ 32
CCCO[C@@H]1[C@@H](O[C@@H]2O[C@H](C)[C@@H](N)[C@H](O)[C@H]2O)[C@H](O[C@H]2O[C@H](CN)[C@@H](O)[C@H](O)[C@H]2N)[C@@H](N)C[C@H]1NC(=O)[C@@H](O)CCN,–,≥ 32,8,–,≥ 32,–,≥ 32,–
C[C@H]1O[C@@H](O[C@@H]2[C@@H](OCCO)[C@H](NC(=O)[C@@H](O)CCN)C[C@H](N)[C@H]2O[C@H]2O[C@H](CN)[C@@H](O)[C@H](O)[C@H]2N)[C@H](O)[C@@H](O)[C@@H]1N,–,16,2,–,16,–,8,–
C[C@H]1O[C@@H](O[C@@H]2[C@@H](O)[C@H](N)C[C@H](N)[C@H]2O[C@H]2O[C@H](CN)[C@@H](O)[C@H](O)[C@H]2N)[C@H](O)[C@@H](O)[C@@H]1N,4,8,8,4,≥ 32,16,8,≥ 32
NC[C@H]1O[C@H](O[C@H]2[C@H](O[C@@H]3O[C@H](CO)[C@@H](O)[C@H]3O)[C@@H](O)[C@H](N)C[C@@H]2N)[C@H](N)[C@@H](O)[C@@H]1O [RIBOSTAMYCIN],–,8,4,–,≥ 32,–,4,–
NCC[C@H](O)C(=O)N[C@@H]1C[C@H](N)[C@@H](O[C@H]2O[C@H](CN)[C@@H](O)[C@H](O)[C@H]2N)[C@H](O[C@@H]2O[C@H](CO)[C@H](O)[C@H]2O)[C@H]1O [BUTIROSIN A],1,4,1,1,0.5,1,0.5,≥ 32
NC[C@@H]1O[C@H](O[C@H]2[C@@H](O)[C@H](O[C@@H]3[C@@H](O)[C@H](N)C[C@H](N)[C@H]3O[C@H]3O[C@H](CN)[C@@H](O)[C@H](O)[C@H]3N)O[C@@H]2CO)[C@H](N)[C@@H](O)[C@@H]1O [FRAMYCETIN],8,4,4,0.5,≥ 32,16,4,≥ 32
